MLL AF4-AF9 inh – blocks AF4 peptide binding to human AF9; P42568; AlphaScreen, biotin-AF4 peptide binding to FLAG-AF9; inhibition, % at 10 µM; actives 0.47% (n = 350,000);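 active means every replicate reaching a set inhibition limit, whatever the replicate mean, cut at about 25% in these data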;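 further: 0% = plate neutral control median and 100% = total signal loss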
FN deposition inh – fibronectin deposition inhibition; actives 0.086% (n = 350,000); inhibition, % at 12.6 µM; AID 743247; AH1F fibroblasts, Alexa488-fibronectin deposition fluorescence, overnight;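 active means mean inhibition across replicates of 30% or more, regardless of how many single replicates reach that level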;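 further: positive control wells lacked labelled fibronectin entirely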
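Assay system: AH1F fibroblasts assembling fluorescent fibronectin matrix; Amount: 10000 AH1F cells per well; Buffer or medium: DMEM, 2% serum; Probe or stimulus: Alexa488-fibronectin, 24 nM final in well; Doses: single compound dose, delivered by pin transfer; Incubation: 1 h adhesion, overnight exposure; Measured by: fluorescence 485/525 nm; Read-out: fibronectin deposition inhibition.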
FGF22 binding – shifts melting point of recombinant human FGF22; Q9HCT0; recombinant FGF22 thermal shift, SYPRO orange fluorescence; percent of sucrose octasulfate shift, DMSO zero; activity (Tm shift, normalised), % at 9.99 µM; actives 1.5% (n = 340,000); AID 651658;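 active means mean Tm shift, scaled 0 neutral to 100 positive control, at about 1.3% or above, every replicate too, limit read from the data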
ERp5 block – inhibitors of human ERp5 | Q15084 | ERp5 insulin aggregation, absorbance 650 nm, 90 min | inhibition, % at 9.99 µM | actives 0.05% (n = 350,000);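 active means mean replicate inhibition above about 25%, with every replicate also reaching it, limit read from the data, passing the limit was not always enough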
PDI turbidity – blocks human protein disulfide isomerase activity; PDI insulin aggregation turbidity, A650, 90 min; P07237; inhibition, % at 10 µM; actives 0.052% (n = 350,000);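 active means mean inhibition across replicates of 30% or more, whatever share of single replicates reach that level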
Target sequence (P07237 whole entry, looked up): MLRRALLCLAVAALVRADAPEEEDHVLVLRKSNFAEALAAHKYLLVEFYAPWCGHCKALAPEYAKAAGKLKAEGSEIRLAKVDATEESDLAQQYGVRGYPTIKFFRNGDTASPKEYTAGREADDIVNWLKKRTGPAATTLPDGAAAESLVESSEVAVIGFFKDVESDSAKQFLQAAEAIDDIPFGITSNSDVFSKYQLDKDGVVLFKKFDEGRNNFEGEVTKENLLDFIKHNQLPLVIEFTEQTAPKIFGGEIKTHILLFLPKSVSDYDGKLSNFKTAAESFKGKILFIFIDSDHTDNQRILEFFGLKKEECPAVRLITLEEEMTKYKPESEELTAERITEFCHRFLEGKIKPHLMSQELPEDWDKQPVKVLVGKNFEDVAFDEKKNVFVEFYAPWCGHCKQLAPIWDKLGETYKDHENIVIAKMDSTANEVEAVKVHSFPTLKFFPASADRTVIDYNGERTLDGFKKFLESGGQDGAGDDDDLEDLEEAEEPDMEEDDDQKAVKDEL
ARNT TACC3 PPI – disrupts binding between human ARNT and TACC3; actives 0.66% (n = 390,000); AID 623870; AlphaScreen His-ARNT PAS-B/GST-TACC3 binding, luminescence; TACC3 fragment carries E629A point mutation; Q9Y6A5; inhibition, % at 9.99 µM;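 active means mean inhibition of replicates at least 50% and at least half of replicates each reaching 50%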;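 further: 0% = complete ARNT plus TACC3 wells and 100% = ARNT alone without TACC3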
Starred values were filed as active, the others as inactive; nt = no result given. Compounds with a hit are over-represented: about 2.1% of the library has one in this group of screens.

SMILES	MLL AF4-AF9 inh	FN deposition inh	FGF22 binding	ERp5 block	PDI turbidity	ARNT TACC3 PPI
O=C(COC(=O)c1ccc(Cl)nc1)c1ccc2c(c1)OCCO2	-2	-4	43*	2	-2	-13
Cc1ccc(NS(=O)(=O)c2cc(C(=O)N(C)C)ccc2C)cc1C	0	7	43*	-1	8	-9
N#Cc1ccc(-c2ccc3c(c2)[C@H]2[C@H](CCN2C(=O)c2ccncc2)[C@H](CO)N3)cc1	nt	17	nt	nt	nt	-6
CN(CCc1ccccn1)C(=O)CCc1nnc(CCCc2ccccc2)o1	-3	8	0	4	-4	-3
C/C(=N/NC(=O)c1ccco1)c1cccc(NC(=O)c2ccc(C)s2)c1	5	2	1.5*	3	-17	0
CCCCCN(C(=O)NC(=O)Nc1ccc(C)cc1C)S(C)(=O)=O	-1	13	43*	-2	6	-5
CN(C)/C=C(/C(=O)c1ccc(Cl)c(Cl)c1)S(C)(=O)=O	-3	5	44*	-1	5	-1
O=S(=O)(Nc1cc(Sc2ncn[nH]2)c(O)c2ccccc12)c1ccccc1	1	21	43*	-4	-5	nt
CO[C@@H](CN(C)S(=O)(=O)c1ccc(C)cc1)[C@@H](C)CN(Cc1ccccc1Cl)[C@H](C)CO	-1	0	0	-1	nt	3
COc1ccc(NC(=O)N(C)C[C@@H]2OCCCC[C@H](C)Oc3ccc(NC(=O)Nc4ccc(F)cc4)cc3C(=O)N([C@@H](C)CO)C[C@@H]2C)cc1	-1	nt	1	1	nt	-6
COc1cccc(Cn2cnc(-c3ccccc3OC)c2C2CC2)c1	0	-1	43*	-3	nt	nt
O=C(N[C@@H]1CC[C@@H](CCn2cc(C3CC3)nn2)O[C@@H]1CO)c1cccnc1	1	6	0	0	nt	-16
COc1ccc2c3c(n(C)c2c1)[C@@H](CO)NCC31CCN(S(=O)(=O)c2cccc(C)c2)CC1	27*	11	0	-4	nt	nt
CCOC(=O)c1ccc(NC(=O)[C@@H](NC(N)=O)C(C)C)cc1	-1	0	0	-2	11	6
CO[C@H]1CC[C@H]2CCN(C)C(=O)CCCN(C)C(=O)c3cc(C#N)ccc3OC[C@@H]1O2	2	3	0	-2	nt	-5
O=C(NCC[C@@H]1CC[C@H](NC(=O)c2cccnc2)[C@@H](CO)O1)Nc1ccc(C(F)(F)F)cc1	11	5	0	7	nt	nt
Cc1ccc2c(c1)N(CCCC(=O)NCCCN1CCCC1=O)C(=O)CO2	49*	-5	0	-2	-3	-4
O=C(c1ccc(Cl)cc1[N+](=O)[O-])N1CCc2ccccc2C1	3	-8	43*	1	-6	0
O=C(C[C@@H]1CC[C@@H]2[C@H](COC[C@H](O)CN2C(=O)c2ccccc2)O1)NCc1ccc(-c2ccccc2)cc1	3	-1	0	-3	nt	-5
CCCOC(=O)c1ccc(NC(=O)c2ccccc2[N+](=O)[O-])cc1	-1	-2	43*	-4	-12	4
Cn1ccnc1Sc1ccc(C=O)cc1[N+](=O)[O-]	0	3	1	-11	-3	-4
C[C@@H]1CCCCO[C@H](CN(C)C(=O)c2ccncc2)[C@H](C)CN([C@H](C)CO)C(=O)c2cc(NS(=O)(=O)c3cn(C)cn3)ccc2O1	3	nt	1.7*	-1	nt	-12
Cc1cc(NS(=O)(=O)c2ccc(Nc3nc(-c4sc(N)nc4C)cs3)cc2)no1	nt	nt	nt	nt	-8	62*
CC(=O)N(C)C[C@H]1Oc2ncc(C#Cc3ccccn3)cc2C(=O)N([C@@H](C)CO)C[C@@H]1C	-7	nt	0	5	nt	nt
COc1ccc(NC(=O)Nc2ccc3c(c2)[C@@H]2C[C@H](CC(=O)N(C)C)O[C@@H](CO)[C@@H]2O3)cc1	0	0	0	-3	nt	4
O=C1C=CCC(/C=C/c2ccccc2)O1 (centres undefined)	-6	-5	44*	-1	nt	nt

From PubChem BioAssay
